Screens from PubChem.
FLuc stim CS – firefly luciferase counter-screen for stimulation assays | P08659 | ATPlite luciferase biochemical, luminescence, 10 min; 0 = ATP-free wells, 1 = DMSO control | 200,000 tested, under 10 active | AID 1027 | activation factor at 10 µM;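 active = luciferase activation factor, scaled between plate controls, of at least 2 with compound at 10 µM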
Target sequence (P08659 whole entry, looked up): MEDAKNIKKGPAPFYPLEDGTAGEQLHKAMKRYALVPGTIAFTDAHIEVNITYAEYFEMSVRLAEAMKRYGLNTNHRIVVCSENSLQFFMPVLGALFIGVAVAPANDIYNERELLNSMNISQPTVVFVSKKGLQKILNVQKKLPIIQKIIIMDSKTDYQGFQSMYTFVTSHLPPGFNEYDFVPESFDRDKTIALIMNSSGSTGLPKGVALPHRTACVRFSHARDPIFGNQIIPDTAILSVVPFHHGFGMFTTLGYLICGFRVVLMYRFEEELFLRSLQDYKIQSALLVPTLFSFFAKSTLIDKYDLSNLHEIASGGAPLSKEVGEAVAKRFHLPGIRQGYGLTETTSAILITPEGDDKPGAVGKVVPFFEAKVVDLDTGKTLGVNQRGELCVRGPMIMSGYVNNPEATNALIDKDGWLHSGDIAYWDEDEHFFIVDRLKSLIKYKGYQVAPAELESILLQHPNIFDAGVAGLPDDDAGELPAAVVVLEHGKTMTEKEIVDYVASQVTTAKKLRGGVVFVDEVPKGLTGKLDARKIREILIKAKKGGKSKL
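Assay system: Luciferase/luciferin detection reagent, cell-free biochemical luciferase assay / Read-out: luciferase activation / Benchmarks: No-ATP low control, compound-free enzyme-plus-ATP high control / Medium: PBS buffer for ATP / Detection: luminescence measurement of luciferase light output / Schedule: 10 min at ambient temperature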
FLuc inhib CS – counter-screen for luciferase assay inhibitors: firefly luciferase inhibition. P08659. ATPLite firefly luciferase biochemical luminescence, 10 min. inhibition, % at 10 µM. 1.5% of 200,000 active. AID 1006;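 active = inhibition above about 50% when tested at 10 µM, limit read from the data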
PPC-1+TRAIL kill – compounds killing PPC-1 cancer cells with TRAIL present (potentiator screen, no TRAIL-free arm) | PPC-1 cells + TRAIL, ATPLite viability luminescence | 0.41% of 220,000 active | cell killing (% activity), % at 4 µM or 5 µM;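 active = cell killing above 50% in the first pass at 4 µM, then a duplicate retest at 5 µM averaging 50% or more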;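 note: plate controls were cells with TRAIL plus DMSO for no effect and medium-only wells lacking cells for full effect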
C8 TRAIL sens – sensitizes caspase-8 expressing cells to TRAIL. NB7+C8 cells + TRAIL, ATPlite viability luminescence. inhibition (viability loss, TRAIL sensitization), % at 10 µM. 1% of 360,000 active. AID 624354;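 active = compounds causing at least 50% loss of cell viability in the single-dose screen, relative to plate controls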
An asterisk follows results filed as active; ! = a repeat was not active. Sampled rows, rich in hits. Any-hit rate of the full collection: about 1.5%.

What do the screens show for `O=C(Nc1nc2ccc(F)cc2s1)C1=COCCO1`?
C8 TRAIL sens: 40

What do the screens show for `Cc1nc(Cl)c(C(=O)NCc2ccccc2)c(C)c1Cl`?
FLuc stim CS: 1.1; FLuc inhib CS: -6; PPC-1+TRAIL kill: 24; C8 TRAIL sens: 13

Results for N/C(CCS(=O)(=O)c1ccc(Cl)cc1)=N\OC(=O)c1ccc(Cl)cc1 ?
PPC-1+TRAIL kill: 2; C8 TRAIL sens: 74*

Results for Cc1ccc(NC2=C/C(=N/S(=O)(=O)c3cccs3)c3ccccc3C2=O)cc1 ?
FLuc stim CS: 0.9; FLuc inhib CS: 9; PPC-1+TRAIL kill: 38; C8 TRAIL sens: 95*

What do the screens show for `CCC(=O)N1CCc2cc(S(=O)(=O)CCC(=O)N3CCN(c4ccc(F)cc4)CC3)ccc21`?
C8 TRAIL sens: -11

Results for Cc1nnc(NC(=O)CCC(=O)N2CCN(S(=O)(=O)c3cc([N+](=O)[O-])ccc3C)CC2)s1 ?
C8 TRAIL sens: 0

Results for Cc1nn(Cc2ccc(Cl)cc2Cl)c(C)c1NC(=O)CCl ?
FLuc stim CS: 1; FLuc inhib CS: -1; PPC-1+TRAIL kill: 10; C8 TRAIL sens: 90*

What do the screens show for `Cc1ccc(C(=O)Nc2nc3ccccc3s2)s1`?
FLuc stim CS: 0.4; FLuc inhib CS: 60*; PPC-1+TRAIL kill: 46; C8 TRAIL sens: 49

How did NNc1nc2sc3c(c2c(=O)n1Cc1ccccc1)CCC3 do in these assays?
PPC-1+TRAIL kill: -6; C8 TRAIL sens: -2

What do the screens show for `CCN1CCN(Cc2ccc(NC(=O)c3ccc(C)c(/C=C/c4cnc(Nc5cc(N6CCNCC6)nc(C)n5)cn4)c3)cc2C(F)(F)F)CC1`?
C8 TRAIL sens: 63*!

How did O=C(OCn1ncc(Br)c(Br)c1=O)c1ccccc1Cl do in these assays?
FLuc stim CS: 1; FLuc inhib CS: -1; PPC-1+TRAIL kill: 31; C8 TRAIL sens: 93*

Results for COC(=O)c1cc2c(n1S(=O)(=O)c1ccc(C)cc1)C(=O)C(=O)c1[nH]cc(C(=O)OCc3ccccc3)c1-2 ?
C8 TRAIL sens: 93*

How did COc1cc(NC(=O)c2nccnc2N)cc(C(=O)Nc2cccc(C(F)(F)F)c2)c1 do in these assays?
PPC-1+TRAIL kill: 3; C8 TRAIL sens: 6

Results for COc1ccc(C2=Nc3ccccc3NC(=O)C2N(Cc2ccccc2)C(=O)C2=NNC(=O)CC2)cc1 (stereo unspecified) ?
C8 TRAIL sens: 3

How did CCCc1cc(=O)oc2cc(OCC(=O)NC3CC(C)(C)NC(C)(C)C3)ccc12 do in these assays?
C8 TRAIL sens: 16

How did Cc1ccc(OCC(=O)Nc2ccc3c(c2)OCO3)c(C)c1 do in these assays?
FLuc stim CS: 0.5; FLuc inhib CS: 54*; PPC-1+TRAIL kill: 36; C8 TRAIL sens: 18

How did Cc1ccc(C=Nc2ccc(N(C)C)cc2)o1 do in these assays?
FLuc stim CS: 0.2; FLuc inhib CS: 76*; PPC-1+TRAIL kill: -2; C8 TRAIL sens: 2

How did Cc1nnc(SCC(=O)Nc2cccc(S(=O)(=O)N3CCCC3)c2)n1C1CC1 do in these assays?
C8 TRAIL sens: -6

What do the screens show for `O=C(CCCn1cncn1)N1CCCC(Nc2ccc(F)cc2)C1` (stereo unspecified)?
C8 TRAIL sens: -7

What do the screens show for `CCN1/C(=C/c2ccc3cc(C)ccc3[n+]2CC)Sc2ccc3sccc3c21`?
C8 TRAIL sens: 94*

What do the screens show for `CCOCCCNCc1ccc(OC)cc1`?
FLuc stim CS: 1.1; FLuc inhib CS: -6; PPC-1+TRAIL kill: -12; C8 TRAIL sens: -12

What do the screens show for `CC(=O)Oc1ccc(C(=O)Nc2ccccc2C(=O)Nc2ccc(C(=O)O)cc2)cc1`?
C8 TRAIL sens: 8

What do the screens show for `CN1C(=CC=C2C=C(I)C(=O)C(I)=C2)C(C)(C)c2ccccc21`?
PPC-1+TRAIL kill: 50*; C8 TRAIL sens: 24

What do the screens show for `C=CCn1c2ccccc2c(=O)c2cc(C#CC3(O)CCCCC3)ccc21`?
C8 TRAIL sens: 81*

Results for COC(=O)C1=C(O)/C(=C\c2cc(C)n(-c3ccccc3F)c2C)N=C1C ?
FLuc stim CS: 0.4; FLuc inhib CS: 64*; C8 TRAIL sens: -4

How did COc1cccc(C(=O)O/N=C(\N)c2ccccn2)c1 do in these assays?
C8 TRAIL sens: 79*

Results for Cc1ccc(N=Nc2cc(C)ccc2N)cc1 ?
PPC-1+TRAIL kill: 34; C8 TRAIL sens: 69*

How did CN(C)c1ccc(/C=N/NC(=O)c2ccco2)cc1 do in these assays?
FLuc stim CS: 0.2; FLuc inhib CS: 84*; PPC-1+TRAIL kill: 41; C8 TRAIL sens: 66*

What do the screens show for `O=C(Nc1ccc(N2CCOCC2)c(Cl)c1)c1ccco1`?
FLuc stim CS: 0.4; FLuc inhib CS: 59*; PPC-1+TRAIL kill: 14; C8 TRAIL sens: 40

What do the screens show for `Clc1ccccc1-c1nnc(-c2ccc3c(c2)OCO3)o1`?
FLuc stim CS: 0.2; FLuc inhib CS: 80*; PPC-1+TRAIL kill: 47; C8 TRAIL sens: 56*

What do the screens show for `CCOc1cc(CNC(C)(C)C)ccc1OCC(=O)Nc1cccc(C(F)(F)F)c1`?
FLuc stim CS: 1.1; FLuc inhib CS: -10; PPC-1+TRAIL kill: 7; C8 TRAIL sens: 3

Results for Cc1cc(C(=O)CSc2n[nH]c(N)n2)c(C)n1-c1ccccc1 ?
FLuc stim CS: 0.4; FLuc inhib CS: 59*; PPC-1+TRAIL kill: 21; C8 TRAIL sens: 36

How did C=CCN1C(=O)C(=Cc2ccc3c(c2)CCC3)SC1=S do in these assays?
C8 TRAIL sens: 92*

What do the screens show for `CCN(CC(=O)Nc1cc(Cl)ccc1C)C(=O)COc1cccc2c1OC(C)(C)C2`?
C8 TRAIL sens: 0

How did CC(C)(C)n1cnc2cc(NC(=O)c3ccccc3)ccc21 do in these assays?
C8 TRAIL sens: 46

What do the screens show for `N/C(=N\OC(=O)c1ccccc1Cl)c1ccncc1`?
FLuc stim CS: 0.5; FLuc inhib CS: 54*; PPC-1+TRAIL kill: 19; C8 TRAIL sens: 21

What do the screens show for `CC(C)(COC(=O)c1ccccc1)N1CC2CCC(C1)O2`?
C8 TRAIL sens: -13

Results for O=C(Nc1ccc(N2CCN(C(=O)c3ccccc3)CC2)c(Cl)c1)c1ccco1 ?
FLuc stim CS: 1.1; FLuc inhib CS: -5; PPC-1+TRAIL kill: 28; C8 TRAIL sens: 19

Results for Cc1cc(-c2ccc(N3CCOCC3)cc2)nc2ccccc12 ?
FLuc stim CS: 0.3; FLuc inhib CS: 71*; PPC-1+TRAIL kill: 30; C8 TRAIL sens: 65*

Results for C=CCN=c1scc(C)n1/N=C/c1ccc(O)c(O)c1 ?
FLuc stim CS: 0.9; FLuc inhib CS: 9; PPC-1+TRAIL kill: 28; C8 TRAIL sens: 28

How did O=C(Nc1ccc(N2CCN(C(=O)c3cccs3)CC2)cc1)c1ccc([N+](=O)[O-])o1 do in these assays?
C8 TRAIL sens: 94*
